Experimental data taken from ChEMBL document CHEMBL3271975, “Synthesis and biological activity of a series of 1-aryl-3-pyrazolidinones” (J Med Chem, 1976).
Active and inactive are the calls of the source. No cut-off for these calls is given here.

Key:
Rattus norvegicus [1] = test: Antifertility activity in rat at 5 mg/day administered for 7 days; type: functional, organism-based
Procedure, shortened: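 Rat antifertility test: 5 mg/rat/day given for 7 days to two female rats.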

Rattus norvegicus [2] = species: Rattus norvegicus; test: CNS activity in rat assessed as gross behaviour; type: ADME, organism-based; settings: in vivo

## CCOC(=O)CCCCCOC1=NN(c2cccc(OC)c2)CC1
Rattus norvegicus [1]
  Activity: inactive
Rattus norvegicus [2]
  Activity: Non-toxic

## O=C1CCN(c2cccc(C(F)(F)F)c2)N1
Rattus norvegicus [1]
  Activity: inactive
Rattus norvegicus [2]
  Activity: Non-toxic

## CCCCOc1cccc(N2CCC(=O)N2)c1
Rattus norvegicus [1]
  Activity: inactive
Rattus norvegicus [2]
  Activity: Non-toxic

## O=C1CCN(c2cccc(Cl)c2)N1
Rattus norvegicus [1]
  Activity: inactive
Rattus norvegicus [2]
  Activity: Non-toxic

## CCOC(=O)COC1=NN(c2cccc(Cl)c2)CC1
Rattus norvegicus [1]
  Activity: inactive
Rattus norvegicus [2]
  Activity: Non-toxic

## COc1cccc(N2CCC(=O)N2)c1
Rattus norvegicus [1]
  Activity: inactive
Rattus norvegicus [2]
  Activity: Non-toxic

## CCOC(=O)COC1=NN(c2cccc(C(F)(F)F)c2)CC1
Rattus norvegicus [1]
  Activity: inactive
Rattus norvegicus [2]
  Activity: Non-toxic

## COc1cccc(N2CCC(=O)N2CCCC(O)c2ccc(F)cc2)c1 (stereo not drawn)
Rattus norvegicus [1]
  Activity: inactive
Rattus norvegicus [2]
  Activity: Non-toxic

## COc1cccc(N2CCC(=O)N2CCCC(=O)c2ccc(F)cc2)c1
Rattus norvegicus [1]
  Activity: inactive
Rattus norvegicus [2]
  Activity: Non-toxic
